The text below walks through data of ChEMBL document CHEMBL2176997, “Salicylanilide inhibitors of Toxoplasma gondii” (J Med Chem, 2012).

pIC50: −log10 of the molar value. ≈ marks a conversion by molar mass, not a printed value. Calls of active or inactive are those of the source. The calls are words filed in the database; no cut-off is given here.

The test system of series [1] is Toxoplasma gondii. Description: Antiapicomplexan activity against Toxoplasma gondii RH tachyzoites expressing yellow fluorescent protein infected in HFF cells assessed as parasite growth inhibition at 1 uM administered for 25 days followed by compound wash out. It is filed as functional, organism-based.
Series [2] relates to Toxoplasma gondii. The series can be described thus: Parasitostatic activity against Toxoplasma gondii RH tachyzoites expressing yellow fluorescent protein infected in HFF cells at 1 uM administered for 10 days followed by compound wash out measured on day 17. It is filed as functional, organism-based. A digest of the protocol: (§1)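 RH-YFP tachyzoites grown in HFF cells were exposed to 1 µM compound under set schedules: 4 days of treatment then removal, or 10 days of treatment then removal. Parasite burden was followed over time as YFP fluorescence (excitation 514 nm, emission 540 nm, bottom read) and compared with untreated infected controls.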

Series [3] deals with Plasmodium falciparum. Description: Antiapicomplexan activity against chloroquine-resistant Plasmodium falciparum TM91-C235 assessed as growth inhibition after 72 hrs by MSF assay. It is filed as functional, organism-based. As to conditions: TM91-C235, 72 h. A digest of the protocol: (§2)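 P. falciparum D6 or TM91-C235, late-ring/early-trophozoite stage, cultured at 0.3% parasitemia and 2% hematocrit on predosed plates. Twelve two-fold dilutions spanned 0.5–10000 ng/ml final, in quadruplicate, with chloroquine control. Incubation 72 h at 37°C under 5% CO2/5% O2/90% N2. Lysis buffer with SYBR Green I (10x final) was added, then 24 h dark at room temperature. IC50 from fluorescence by sigmoidal variable-slope regression.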

The test system of series [4] is Toxoplasma gondii. Description: Parasitostatic activity against Toxoplasma gondii RH tachyzoites expressing yellow fluorescent protein infected in HFF cells at 1 uM administered for 4 days followed by compound wash out measured on day 11 relative to untreated control. It counts as functional, organism-based. The method, boiled down:
as §1

Series [5] relates to Plasmodium falciparum. Description: Antiapicomplexan activity against chloroquine-sensitive Plasmodium falciparum D6 assessed as growth inhibition after 72 hrs by MSF assay. The conditions noted are these: D6, 72 h. It counts as functional, organism-based. The method, boiled down: as §2
The test system of series [6] is Toxoplasma gondii. Description: Antiapicomplexan activity against Toxoplasma gondii THdhxgTRP tachyzoites harboring insertional mutation assessed as growth inhibition after 6 weeks. It is filed as functional, organism-based.
Series [7] has as its system HFF. Description: Cytotoxicity against HFF cells assessed as survival by WST1 assay. It is filed as cell-based. The conditions noted are these: human. The method, boiled down:
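Confluent HFF cells were treated with compounds at the concentrations used in the challenge assays. On the final day WST-1 reagent was added, followed by 1 h incubation in the dark at 37°C and absorbance reading at 420 nm.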
(Tetrazolium assays rely on reduction of a dye to a coloured formazan, in cell work by metabolically active cells.)

For series [8], the system named is Toxoplasma gondii. The series can be described thus: Antiapicomplexan activity against Toxoplasma gondii RH tachyzoites infected in HFF cells assessed as [3H]-uracil incorporation after 24 hrs by scintillation luminescence counter. It is filed as functional. The method, boiled down:
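Confluent HFF monolayers in IMDM-C (10% FBS) infected with 3,500 needle-released tachyzoites per well. Compounds from 10 mM DMSO stocks, diluted in medium (final DMSO ≤0.1%), were added 1 h after infection, with 0.1% DMSO as vehicle control. [3H]-uracil (25 µL of 0.1 mCi/mL) was added 24 h before harvest onto glass-fibre filters and counted by scintillation. Cultures were kept at 33°C or 37°C, 5% CO2.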

In series [9] the test system is Toxoplasma gondii. Description: Antiapicomplexan activity against Toxoplasma gondii RH tachyzoites expressing yellow fluorescent protein infected in HFF cells after 72 hrs by fluorescence assay. It is filed as functional, organism-based. A digest of the protocol: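 Confluent HFF monolayers in IMDM-C (10% FBS) infected with 3,500 RH-YFP tachyzoites per well. Compounds were added 1 h later from 10 mM DMSO stocks, final DMSO ≤0.1%. Pyrimethamine/sulfadiazine and 0.1% DMSO served as controls. After 72 h YFP fluorescence was read (ex 514, em 540 nm, bottom optics), giving MIC50/MIC90 ranges. Plates held at 33°C or 37°C, 5% CO2.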

Series [10] has as its system Plasmodium falciparum. Description: Selectivity ratio of IC50 for chloroquine-resistant Plasmodium falciparum TM91-C235 to IC50 for chloroquine-sensitive Plasmodium falciparum D6. It counts as functional.

In general, pIC50 refers to the IC50 on a negative log10 scale, so that one unit is a factor of ten. In general, MIC50 refers to the lowest concentration that inhibits either 50% of growth or 50% of the strains tested, depending on the study. As a reminder, the MIC90 is an inhibitory concentration at the 90% level, which refers to growth in some studies and to a panel of isolates in others. As usually defined, the IC90 is the concentration needed for an effect of 90%. For the compound `CC(C)(C)c1cccc(NC(=O)c2cc(Cl)ccc2O)c1`, the “growth inhibition (GI)” value in series [1] and in [6] was “Active” each time. Also, the result in [2] and in series [4] was inactive. Besides, the pIC50 is below 5.19 in [3], 5.51 in [5] and 8.10 in [9]. In addition, the Activity in series [7] was above 1000 nM. Moreover, in [8], the MIC50 is 0.008 µM (≈ 2.43 ng/mL). For the same compound, in series [8], the MIC90 stood at 0.016 µM (≈ 4.86 ng/mL). Besides, in series [9], the IC90 was found to be 16 nM. The “Ratio IC50” value in series [10] turned out to be 2.
